“Also recorded” adds a separate entry of the source. Counter-ions that a name gives are not always drawn. Like-named read-outs stand apart in the source and are kept apart here.
How the values were obtained:
[1] = format: in vivo, Sprague Dawley rats; conditions: for Levels in liver, mean (SD): wet weight; for Detection in the brain: PCB 52 exposed rats
thyroid hormone receptor = conditions: ref Kitamura et al., 2005; cited from earlier work
estrogenic activity = conditions: ref Kitamura et al., 2005; cited from earlier work
SULT2A1 = conditions: ref Parker et al., 2018; cited from earlier work
SULT1E1 = conditions: ref Parker et al., 2018; cited from earlier work
N27 cell line = conditions: ref Rodriguez et al., 2018; cited from earlier work
SH-SY5Y cell line = conditions: ref Rodriguez et al., 2018; cited from earlier work
[2] = General toxicity: body and organ weights after IP exposure; format: in vivo, Sprague Dawley rats
In short: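 Rats were female Sprague Dawley, 4–5 weeks old and 75–100 g, acclimated 1 week. Each received a single IP dose of corn oil vehicle or test compound at 1, 10 or 100 mg/kg BW. Body weight was recorded at 5 time points over 3 weeks. After CO2 euthanasia, liver, spleen and thymus were excised; liver weight was adjusted for body weight. Groups were compared by one-way ANOVA with Tukey, p<0.05.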

[3] = test system: endogenous serum metabolites; experiment: Targeted metabolomics of serum samples; format: in vivo, Sprague Dawley rats; conditions: 0 to 100 mg/kg BW IP, 3 weeks
In short: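 In female Sprague Dawley rats, serum was taken 3 weeks after a single IP dose of vehicle or 1–100 mg/kg test compound. Heart blood clotted ≥30 min at room temperature and was spun at 2,500 g (10 min, 4°C). Extracts (solvent:sample 18:1, −20°C 1 h) were methoximated (60°C 1 h), then TMS-derivatized (60°C 30 min). GC-Orbitrap analysis used EI full scan m/z 56.7–850 against a 94-metabolite list. Intensities were total-normalized; data were analyzed by PLS-DA and dose linear regression with Benjamini-Hochberg FDR.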

[4] = test system: dopamine and its metabolites, DOPAL and DOPAC; experiment: Dopamine and metabolites analysis in striatum; format: in vivo, Sprague Dawley rats; conditions: different doses of PCB 52 IP, 3 weeks post injection, vs vehicle
In short: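 Female Sprague Dawley rats (4–5 weeks, 75–100 g, acclimated 1 week) got a single IP injection of corn oil or test compound in corn oil at 1, 10 or 100 mg/kg BW. They were euthanized after 3 weeks by CO2 and thoracotomy. Nigrostriatal tissue was homogenized in ice-cold 0.3 M perchloric acid and spun at 10,000 g for 10 min. Supernatant went to capillary HPLC with coulometric detection (guard +350, E1 −150, E2 +200 mV). Values are pmol/mg tissue; ANOVA with Tukey.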

[5] = male rats, single IP dose 150 mg/kg BW; ref Parkinson et al., 1983; cited from earlier work
CYP2B = conditions: PCB 52 exposure; ref Parkinson et al., 1983; cited from earlier work
[6] = 10 mg/kg BW PCB 52 IP, 3 weeks after dosing, N = 3
[7] = 100 mg/kg BW PCB 52 IP, 3 weeks after dosing, N = 5
[8] = 1, 10 or 100 mg/kg BW IP, 3 weeks, body weight-adjusted, vs vehicle
[9] = no dose-response relationship observed

Oc1cc(Cl)c(-c2cc(Cl)ccc2Cl)cc1Cl [4-OH-PCB 52, 2,5-dichloro-4-(2,5-dichlorophenyl)phenol]
Levels in liver, mean (SD) [1, 6]: 0.15 ng/g
Levels in liver, mean (SD) [1, 7]: 0.57 ng/g
Detection in the brain [1]: observed in the brain of one animal
Detection in adipose tissue ([1]; high-dose group (100 mg/kg BW)): detected only in adipose tissue from one animal
Affinity for the thyroid hormone receptor (thyroid hormone receptor): low affinity
Estrogenic activity in vitro (estrogenic activity): low estrogenic activity
Inhibition of SULT2A1 (SULT2A1): inhibitors

O=S(=O)(O)Oc1cc(Cl)c(-c2cc(Cl)ccc2Cl)cc1Cl [PCB 52 sulfate]
Inhibition of SULT2A1 (SULT2A1): inhibitors
Inhibition of SULT1E1 (SULT1E1): inhibitor
Toxicity (N27 cell line): low micromolar range
Toxicity (SH-SY5Y cell line): low micromolar range

Oc1cc(Cl)cc(-c2cc(Cl)ccc2Cl)c1Cl [X1-PCB 52, 2,2’,5,5’-tetrachlorobiphenyl-3-ol]
Estimated mean level in the serum ([1]; 10 mg/kg BW PCB 52 IP, 3 weeks after dosing): 0.07 ng/kg BW
Levels in liver, mean (SD) [1, 6]: 0.28 ng/g
Levels in serum, mean (SD) [1, 7]: 0.69 ng/g
Levels in liver, mean (SD) [1, 7]: 0.85 ng/g
Detection in the brain [1]: observed in the brain of one animal
Detection in adipose tissue ([1]; all other exposure groups (below high dose)): below the LOD
Detection in adipose tissue ([1]; high-dose group (100 mg/kg BW)): present

Clc1ccc(Cl)c(-c2cc(Cl)ccc2Cl)c1 [PCB 52, 2,2',5,5'-Tetrachlorobiphenyl]
Ratio of mean PCB 52 tissue levels, 100 mg/kg BW vs 10 mg/kg BW dose group ([1]; brain (lowest ratio)): 2.9
Ratio of mean PCB 52 tissue levels, 100 mg/kg BW vs 10 mg/kg BW dose group ([1]; highest ratio among tissues, tissue not given): 5.6
Ratio of mean PCB 52 levels, 10 mg/kg BW vs 1 mg/kg BW dose group ([1]; liver): ~7.0 times
Ratio of mean PCB 52 levels, 10 mg/kg BW vs 1 mg/kg BW dose group ([1]; serum): approximately 4.0 times
Presence in tissues investigated (adipose, brain, liver, serum) ([1]; three weeks following the IP injection): present in all tissues investigated
Effect on bodyweight-adjusted liver weights ([2]; 10 mg/kg BW IP, 3 weeks, vs vehicle group, p < 0.05): significantly smaller; also recorded: significant decrease
Effect on overall body weight ([2]; 1, 10 or 100 mg/kg BW IP, 3-week study, vs vehicle): did not affect; also recorded: no significant impact
Effect on spleen weights [2, 8]: did not affect
Effect on thymus weights [2, 8]: did not affect
Serum L-cysteine levels [3]: decreased dose-dependent
Serum L-histidine levels [3]: dose-dependent increase
Serum cytosine levels [3]: decreased dose-dependent
Serum erythrose levels [3]: decreased dose-dependent
Serum glycine levels [3]: dose-dependent increase
Serum orotic acid levels [3]: decreased dose-dependent
Serum sphingosine levels [3]: decreased dose-dependent
Serum linoleic acid levels [3, 9]: significantly affected
Serum thymine levels [3, 9]: significantly affected
Number of significantly altered serum metabolites ([3]; out of the 81 metabolites included, raw p-values < 0.05): 9
DOPAC levels in the striatum [4]: no significant differences; also recorded: not significantly different
DOPAL levels in the striatum [4]: no significant differences; also recorded: not significantly different
Dopamine levels in the striatum [4]: no significant differences; also recorded: not significantly different
Bodyweight-adjusted liver weights vs control [5]: not significantly different
CYP2B enzyme activity in the rat liver (CYP2B): induced

— paper PMC10441371 (bioRxiv, 2023)
